These results are taken from ChEMBL document CHEMBL1141590, “Development of peptidomimetics with a vinyl sulfone warhead as irreversible falcipain-2 inhibitors” (J Med Chem, 2008).

The test system of one test is Plasmodium falciparum. Put plainly: Antiplasmodial activity against Plasmodium falciparum 3D7 after 72 hrs in Malstat assay. It counts as functional, organism-based. To be noted: 3D7, 72 h. The procedure, abridged: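 Synchronized ring-stage P. falciparum 3D7 plated at 1% parasitemia with compounds (in DMSO) at 1 nM–100 µM; 0.5% v/v DMSO alone as negative control. Cultured in vitro 72 h, then viability read by Malstat assay (parasite lactate dehydrogenase activity); dose-dependent effect quantified.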

Another test concerns the target T1, Falcipain 2 (Plasmodium falciparum, UniProt Q9N6S8).
T1 sequence (Q9N6S8 whole entry): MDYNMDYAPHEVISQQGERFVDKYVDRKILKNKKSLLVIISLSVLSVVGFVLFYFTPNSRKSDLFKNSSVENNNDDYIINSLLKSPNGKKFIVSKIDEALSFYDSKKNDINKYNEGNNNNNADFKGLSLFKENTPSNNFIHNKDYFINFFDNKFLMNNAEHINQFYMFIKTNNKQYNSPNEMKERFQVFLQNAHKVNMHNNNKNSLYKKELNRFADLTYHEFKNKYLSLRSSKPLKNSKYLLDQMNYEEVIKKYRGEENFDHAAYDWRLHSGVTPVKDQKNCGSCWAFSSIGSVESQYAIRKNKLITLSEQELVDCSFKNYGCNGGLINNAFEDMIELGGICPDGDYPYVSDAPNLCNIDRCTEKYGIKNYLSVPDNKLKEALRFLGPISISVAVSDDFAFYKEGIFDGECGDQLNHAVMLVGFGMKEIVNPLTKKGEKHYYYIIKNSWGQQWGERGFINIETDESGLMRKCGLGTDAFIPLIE
Briefly: (§1) Inhibition of Plasmodium falciparum recombinant falcipain-2. Put shortly: (§2)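 Recombinant FP-2 in 100 mM sodium acetate pH 5.5, 10 mM DTT; Cbz-Phe-Arg-AMC 32 µM, fluorescence (ex 365/em 460 nm) monitored continuously 20 min at room temperature. Seven inhibitor levels within 0–10 µM; kobs from progress-curve fits, hyperbolic fit gave kinac and Kiapp, corrected with Km 21.5 µM; k2nd = kinac/Kinac. Two independent runs, each in duplicate.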

In test [1] the target is T2, Falcipain 2 (Plasmodium falciparum) (UniProt Q9N6S8).
T2 sequence (whole entry): T1 sequence (Q9N6S8 whole entry)
The description is as §1. The procedure, abridged: as §2

In another test the target is Procathepsin L (Homo sapiens, UniProt P07711). Put plainly: Inhibition of human cathepsin L. The procedure, abridged: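 Cathepsin L continuous progress-curve assay with Cbz-Phe-Arg-AMC at 5 µM; Kiapp corrected to zero substrate using Km 6.5 µM to give Kinac. Two independent runs, each in duplicate.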
The target in another test is Cathepsin B (Homo sapiens, UniProt P07858). Put plainly: Inhibition of human cathepsin B. The procedure, abridged: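 Cathepsin B continuous progress-curve assay with Cbz-Phe-Arg-AMC at 80 µM; Kiapp corrected to zero substrate using Km 150 µM to give Kinac. Two independent runs, each in duplicate.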

pIC50, pKi: −log10 of the molar value. Bounds are passed on as bounds.

Take `CCS(=O)(=O)/C=C/[C@H](CCc1ccccc1)NC(=O)CN1C(=O)[C@@H](COC(=O)Nc2ccc(Cl)cc2C(F)(F)F)N=C(c2ccccc2)c2ccccc21`: the pIC50 (as a rule, the IC50 on a negative log10 scale, so that one unit is a factor of ten) in the test on Plasmodium falciparum was 5.04. The pKi (as a rule, the Ki on a negative log10 scale, so that one unit is a factor of ten) is 6.49 on Falcipain 2, 4.87 at Procathepsin L and 5.36 on Cathepsin B. Further, the values for the Kinact (in test [1]; on Procathepsin L; on Cathepsin B) were 0.1 min⁻¹, 0.1 min⁻¹ and 0.045 min⁻¹, respectively.

As to `O=C(CN1C(=O)[C@@H](COC(=O)Nc2ccc(Cl)cc2C(F)(F)F)N=C(c2ccccc2)c2ccccc21)NC/C=C/S(=O)(=O)c1ccccc1`, the pIC50 in the test with Plasmodium falciparum was 4.64; at Falcipain 2 it was 5.10. Also, the results for the pKi at Falcipain 2, at Procathepsin L and on Cathepsin B were 6.85, 4.66 and 5.34, respectively. Also, the Kinact in test [1] was 0.033 min⁻¹; at Procathepsin L, 0.16 min⁻¹; at Cathepsin B it was 0.047 min⁻¹.

Take `O=C(CN1C(=O)[C@@H](COC(=O)Nc2ccc(Cl)cc2C(F)(F)F)N=C(c2ccccc2)c2ccccc21)N[C@H]1CC(=O)OC1O` (some centres not stated): the pIC50 at Falcipain 2 is 5.10.

Consider `O=C(CN1C(=O)[C@@H](COC(=O)Nc2ccc(Cl)cc2C(F)(F)F)N=C(c2ccccc2)c2ccccc21)N[C@H](/C=C/S(=O)(=O)c1ccccc1)CCc1ccccc1`, for which the pIC50 with Plasmodium falciparum was 5.04. The results for the pKi at Falcipain 2, at Procathepsin L and at Cathepsin B were 6.22, 5.15 and 5.51, respectively. The Kinact in test [1] worked out at 0.11 min⁻¹; on Procathepsin L, 0.12 min⁻¹; at Cathepsin B, 0.039 min⁻¹.

On to `COc1ccc(S(=O)(=O)/C=C/CNC(=O)CN2C(=O)C(COC(=O)Nc3ccc(Cl)cc3C(F)(F)F)N=C(c3ccccc3)c3ccccc32)cc1` (configuration not stated), for which the pIC50 in the test on Plasmodium falciparum was < 4.00; at Falcipain 2 it was 5.10. In addition, the pKi is 6.92 on Falcipain 2, 4.85 at Procathepsin L and 5.23 on Cathepsin B. Further, the Kinact in test [1] came to 0.031 min⁻¹; at Procathepsin L, 0.1 min⁻¹; on Cathepsin B it was 0.059 min⁻¹.

`CC(C)C[C@H](NC(=O)[C@H]1O[C@@H]1C(=O)O)C(=O)NCCCCN=C(N)N` [E-64] had a negative logarithm of the IC50 (pIC50) in the test on Plasmodium falciparum of 5.28. Besides, the pKi at Falcipain 2 is 6.54. In test [1], the Kinact was found to be 0.46 min⁻¹.

`CCS(=O)(=O)/C=C/CNC(=O)CN1C(=O)[C@@H](COC(=O)Nc2ccc(Cl)cc2C(F)(F)F)N=C(c2ccccc2)c2ccccc21`: the pIC50 is 4.25 in the test on Plasmodium falciparum and 5.10 at Falcipain 2. Moreover, the figures for the pKi at Falcipain 2 and on Cathepsin B were 6.96 and 5.37, respectively. Moreover, the Kinact was found to be 0.027 min⁻¹ in test [1] and 0.039 min⁻¹ on Cathepsin B.

Regarding `CS(=O)(=O)/C=C/CNC(=O)CN1C(=O)[C@@H](COC(=O)Nc2ccc(Cl)cc2C(F)(F)F)N=C(c2ccccc2)c2ccccc21`, the values for the pIC50 with Plasmodium falciparum and at Falcipain 2 were 4.74 and 5.10, respectively. Moreover, the values for the pKi on Falcipain 2 and at Cathepsin B were 6.43 and 4.96, respectively. The Kinact in test [1] was found to be 0.059 min⁻¹; at Cathepsin B, 0.048 min⁻¹.

Take `CS(=O)(=O)/C=C/[C@H](CCc1ccccc1)NC(=O)CN1C(=O)[C@@H](COC(=O)Nc2ccc(Cl)cc2C(F)(F)F)N=C(c2ccccc2)c2ccccc21`: the pIC50 in the test with Plasmodium falciparum was 4.26; on Falcipain 2, 5.10. The values for the pKi at Falcipain 2 and at Cathepsin B were 6.41 and 4.84, respectively. Also, the Kinact in test [1] was found to be 0.16 min⁻¹; at Cathepsin B, 0.064 min⁻¹.

With `COc1ccc(S(=O)(=O)/C=C/[C@H](CCc2ccccc2)NC(=O)CN2C(=O)[C@@H](COC(=O)Nc3ccc(Cl)cc3C(F)(F)F)N=C(c3ccccc3)c3ccccc32)cc1`, the pIC50 in the test on Plasmodium falciparum is 4.22. Further, the pKi at Falcipain 2 was 7.28; on Cathepsin B it was 5.48. For the same compound, the figures for the Kinact (in test [1]; on Cathepsin B) were 0.034 min⁻¹ and 0.045 min⁻¹, respectively.
